Assay results reported in ChEMBL document CHEMBL4028907, “Semisynthesis and Biological Evaluation of Xanthone Amphiphilics as Selective, Highly Potent Antifungal Agents to Combat Fungal Resistance” (J Med Chem, 2017).
In brackets after ≈: the same amount, converted by molar mass.

Legend:
Candida albicans [1] = test: Antifungal activity against drug resistant Candida albicans DF2672R after 24 hrs by two fold serial dilution method; type: functional
How it was run: (§1)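 Candida grown on Sabouraud dextrose agar at 35 °C for 24 h, adjusted to ~5×10^3 CFU/mL. Two-fold dilutions from 100 to 0.78 μg/mL in Sabouraud dextrose broth, incubated at 35 °C for 24 h. MIC is the lowest concentration inhibiting growth by eye and by OD600. CLSI-based with minor modifications.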

[2] = Selectivity index, ratio of HC50 for New Zealand white rabbit RBC to MIC for Candida albicans ATCC 10231
Candida albicans [3] = test: Antifungal activity against Candida albicans ATCC 10231 after 24 hrs by two fold serial dilution method; type: functional; details: ATCC 10231, 24 h; how it was run: as §1

Compound	MIC (Candida albicans [1])	Selectivity Index [2]	MIC (Candida albicans [3])
C[C@@H]1[C@H](O)[C@@H](C)/C=C/C=C/C=C/C=C/C=C/C=C/C=C/[C@H](O[C@@H]2O[C@H](C)[C@@H](O)[C@H](N)[C@@H]2O)C[C@@H]2O[C@](O)(C[C@@H](O)C[C@@H](O)[C@H](O)CC[C@@H](O)C[C@@H](O)CC(=O)O[C@H]1C)C[C@H](O)[C@H]2C(=O)O [AMPHOTERICIN B]	0.2 µg/mL (≈ 0.216 µM)		
COc1c(OCC(O)CNC(CO)(CO)CO)cc2oc3cc(OCC(O)CNC(CO)(CO)CO)c(CC=C(C)C)c(O)c3c(=O)c2c1CC=C(C)C (stereo not drawn)	6.25 µg/mL (≈ 8.17 µM)	3.9	6.25 µg/mL (≈ 8.17 µM)
CCCC[N+](C)(CCCC)CC(O)COc1cc2oc3cc(OCC(O)C[N+](C)(CCCC)CCCC)c(OC)c(CC=C(C)C)c3c(=O)c2c(O)c1CC=C(C)C.[I-].[I-] (stereo not drawn)	6.25 µg/mL	5.3	6.25 µg/mL
COc1c(OCC(O)CNCCNC(=N)N)cc2oc3cc(OCC(O)CNC(=N)N)c(CC=C(C)C)c(O)c3c(=O)c2c1CC=C(C)C (stereo not drawn)	6.25 µg/mL (≈ 9.14 µM)	8.6	6.25 µg/mL (≈ 9.14 µM)
COc1c(OCC(O)CNCCN)cc2oc3cc(OCC(O)CNCCN)c(CC=C(C)C)c(O)c3c(=O)c2c1CC=C(C)C (stereo not drawn)	12.5 µg/mL (≈ 19.4 µM)	2.4 to 4.8	6.25 µg/mL (≈ 9.72 µM)
COc1c(OCC(O)CNCCNCCNCCN)cc2oc3cc(OCC(O)CNCCNCCNCCN)c(CC=C(C)C)c(O)c3c(=O)c2c1CC=C(C)C (stereo not drawn)	25 µg/mL (≈ 30.7 µM)	14.9 to 29.8	12.5 µg/mL (≈ 15.3 µM)
CCCCCCNCC(O)COc1cc2oc3cc(OCC(O)CNCCCCCC)c(OC)c(CC=C(C)C)c3c(=O)c2c(O)c1CC=C(C)C (stereo not drawn)	12.5 µg/mL (≈ 17.2 µM)	27.5	12.5 µg/mL (≈ 17.2 µM)
COc1c(OCC(=O)N[C@@H](CCCNC(=N)N)C(N)=O)cc2oc3cc(OCC(=O)N[C@@H](CCCNC(=N)N)C(N)=O)c(CC=C(C)C)c(O)c3c(=O)c2c1CC=C(C)C	6.25 µg/mL (≈ 7.47 µM)	20.5	6.25 µg/mL (≈ 7.47 µM)
CCCNCC(O)COc1cc2oc3cc(OCC(O)CNCCC)c(OC)c(CC=C(C)C)c3c(=O)c2c(O)c1CC=C(C)C (stereo not drawn)	6.25 µg/mL (≈ 9.75 µM)	11.6	6.25 µg/mL (≈ 9.75 µM)
COc1c(O)cc2oc3cc(O)c(CC=C(C)C)c(O)c3c(=O)c2c1CC=C(C)C [MANGOSTIN]	> 50 µg/mL	< 0.2	> 50 µg/mL
COc1c(OCC(O)CN(C)C)cc2oc3cc(OCC(O)CN(C)C)c(CC=C(C)C)c(O)c3c(=O)c2c1CC=C(C)C (stereo not drawn)	6.25 µg/mL (≈ 10.2 µM)	4.8	6.25 µg/mL (≈ 10.2 µM)
CCCCCCCCNCC(O)COc1cc2oc3cc(OCC(O)CNCCCCCCCC)c(OC)c(CC=C(C)C)c3c(=O)c2c(O)c1CC=C(C)C (stereo not drawn)	> 50 µg/mL		> 50 µg/mL
CC[C@@H]([C@H](C)O)n1ncn(-c2ccc(N3CCN(c4ccc(OC[C@@H]5CO[C@@](Cn6cncn6)(c6ccc(F)cc6F)C5)cc4)CC3)cc2)c1=O [POSACONAZOLE]	12.5 µg/mL (≈ 17.8 µM)		
COc1c(OCC(O)Cn2ccnc2)cc2oc3cc(OCC(O)Cn4ccnc4)c(CC=C(C)C)c(O)c3c(=O)c2c1CC=C(C)C (stereo not drawn)	12.5 µg/mL (≈ 19 µM)	> 32	12.5 µg/mL (≈ 19 µM)
CN(C/C=C/C#CC(C)(C)C)Cc1cccc2ccccc12 [TERBINAFINE]	3.13 µg/mL (≈ 10.7 µM)		
Clc1ccc(COC(Cn2ccnc2)c2ccc(Cl)cc2Cl)c(Cl)c1 (stereo not drawn) [MICONAZOLE]	0.39 µg/mL (≈ 0.937 µM)		
COC(=O)[C@H](CCCNC(=N)N)NC(=O)[C@H](CCCNC(=N)N)NC(=O)COc1cc2oc3cc(OCC(=O)N[C@@H](CCCNC(=N)N)C(=O)N[C@@H](CCCNC(=N)N)C(=O)OC)c(OC)c(CC=C(C)C)c3c(=O)c2c(O)c1CC=C(C)C	12.5 µg/mL (≈ 10.6 µM)	22.2 to 44.4	6.25 µg/mL (≈ 5.3 µM)
COc1c(OCC(O)CNCCNCCN)cc2oc3cc(OCC(O)CNCCNCCN)c(CC=C(C)C)c(O)c3c(=O)c2c1CC=C(C)C (stereo not drawn)	12.5 µg/mL (≈ 17.1 µM)	13.2 to 26.4	6.25 µg/mL (≈ 8.57 µM)
COc1c(OCC2CO2)cc2oc3cc(OCC4CO4)c(CC=C(C)C)c(O)c3c(=O)c2c1CC=C(C)C (stereo not drawn)	> 50 µg/mL		> 50 µg/mL
CCC(C)n1ncn(-c2ccc(N3CCN(c4ccc(OCC5COC(Cn6cncn6)(c6ccc(Cl)cc6Cl)O5)cc4)CC3)cc2)c1=O (stereo not drawn) [ITRACONAZOLE]	6.25 µg/mL (≈ 8.86 µM)		
